The values that follow come from ChEMBL document CHEMBL2396524, “Design, synthesis and biological evaluation of enzymatically cleavable NSAIDs prodrugs derived from self-immolative dendritic scaffolds for the treatment of inflammatory diseases” (Bioorg Med Chem, 2013).

Molecules are shown by their SMILES.

Data set [1] relates to Mus musculus. Kind of data set: Antiinflammatory activity in Kunming mouse assessed as inhibition of xylene-induced auricle tumefaction at 25 uM/kg, tid qd for 5 days relative to control. The format is functional. The procedure, abridged: (§1)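 Male Kunming mice (18–22 g), 10 per group, with 0.9% NaCl as the blank group. Dosing was once daily for 5 days (table footnote); the methods say t.i.d. Drug was given at molar equivalence to naproxen. 1 h after the last dose, a 7 mm xylene-soaked filter was held on the right ear for 30 s. Mice were killed 30 min later and 7 mm ear discs punched. Inhibition % = (1 − a/b)×100.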

The nature of data set [2]: Chemical stability of the compound in phosphate buffer at pH 7 assessed as compound remaining at 0.1 uM after 48 hrs by RP-HPLC analysis. Type of data set: physicochemical. As to conditions: read-out: Stability. The gist of the method:
(§2)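 Conjugates at 0.1 µM were incubated at 37 °C in 20 mM phosphate buffer at pH 2.0, 7.0 or 8.0. Intact conjugate was measured by RP-HPLC: RP18 column, methanol/0.05 mol/l KH2PO4 pH 3.0 (60:40), 1.0 ml/min, UV 256 nm, 25 °C. Results are % remaining, mean ± SD.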

Data set [3] can be described thus: Chemical stability of the compound in phosphate buffer at pH 8 assessed as compound remaining at 0.1 uM after 48 hrs by RP-HPLC analysis. Type of data set: physicochemical. As to conditions: read-out: Stability. The gist of the method: as §2
The test system of data set [4] is Mus musculus. Kind of data set: Gastrointestinal toxicity in Kunming mouse assessed as ulcer index at 200 mg/kg, po after 4 hrs. Type of data set: organism-based. Also on record: dose 200 mg/kg, route oral. The conditions noted are these: in vivo. The procedure, abridged: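 Kunming mice of either sex (18–22 g), 10 per group, were fasted 24 h. A 200 mg/kg oral dose was given as a suspension in 1% methylcellulose, and mice were killed after 4 h. Stomachs were fixed 30 min in 10% formaldehyde, opened along the greater curvature and lesion lengths measured under magnification. UI = summed lesion length (mm) per group divided by 10 animals.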

Data set [5] is described as follows: Chemical stability of the compound in phosphate buffer at pH 2 assessed as compound remaining at 0.1 uM after 48 hrs by RP-HPLC analysis. The format is physicochemical. As to conditions: read-out: Stability. The procedure, abridged: as §2
Data set [6] can be described thus: Chemical stability of the compound in phosphate buffer at pH 8 assessed as compound remaining at 0.1 uM after 240 hrs by RP-HPLC analysis. Type of data set: physicochemical. The conditions noted are these: read-out: Stability. The gist of the method: as §2
For the next data set, the system named is HEK293. Kind of data set: Cytotoxicity against HEK293 cells assessed as cell viability at 2 to 32 ug/ml after 24 hrs by MTT assay. Type of data set: cell-based. As to conditions: human, hek293, 24 h. The gist of the method: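 HEK293 cells were seeded at 2500/well and grown 24 h before compound exposure. The figure legend gives 24 h exposure; the methods give 48 h. MTT (5 mg/ml) was then added for 2.5 h at 37 °C. Formazan was dissolved in DMSO and read at 570 nm. Viability is % of control cells, mean ± SD, n = 3.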
A general note: Tetrazolium assays rely on reduction of a dye to a coloured formazan, in cell work by metabolically active cells.

Data set [7] in a line: Chemical stability of the compound in phosphate buffer at pH 2 assessed as compound remaining at 0.1 uM after 240 hrs by RP-HPLC analysis. The conditions noted are these: read-out: Stability. The format is physicochemical. The gist of the method:
as §2

A short description of data set [8]: Chemical stability of the compound in phosphate buffer at pH 7 assessed as compound remaining at 0.1 uM after 240 hrs by RP-HPLC analysis. The format is physicochemical. As to conditions: read-out: Stability. The gist of the method: as §2
The subject of data set [9] is Mus musculus. Kind of data set: Antiinflammatory activity in Kunming mouse assessed as inhibition of xylene-induced auricle tumefaction at 22.2 uM/kg, tid qd for 5 days relative to control. The format is functional. The gist of the method:
as §1

Regarding `COc1ccc2cc(C(C)C(=O)OCCN(CCOC(=O)C(C)c3ccc4cc(OC)ccc4c3)CCC(=O)OCCN(CCOC(=O)CCN(CCOC(=O)C(C)c3ccc4cc(OC)ccc4c3)CCOC(=O)C(C)c3ccc4cc(OC)ccc4c3)CCC(=O)OCCN(CCOC(=O)CCN(CCOC(=O)CCN(CCOC(=O)C(C)c3ccc4cc(OC)ccc4c3)CCOC(=O)C(C)c3ccc4cc(OC)ccc4c3)CCOC(=O)CCN(CCOC(=O)C(C)c3ccc4cc(OC)ccc4c3)CCOC(=O)C(C)c3ccc4cc(OC)ccc4c3)CCC(=O)OCc3ccccc3)ccc2c1` (centres undefined), the “inhibition (INH)” value in the data set on Mus musculus [1] came to 39.62%. The remaining at 48 h, 0.1 µM in data set [2] was found to be 96.2%; in data set [3], 97.3%; in data set [5], 95.7%. In the data set on Mus musculus [4], the UI was 6.93. Besides, the remaining at 240 h, 0.1 µM was 79.4% in data set [6], 72.3% in data set [7] and 95.9% in data set [8]. In addition, the Activity entry with HEK293 was “Non-toxic”.

In the case of `COc1ccc2cc(C(C)C(=O)NCCCCC(NC(=O)C(C)c3ccc4cc(OC)ccc4c3)C(=O)NCCCCC(NC(=O)C(CCCCNC(=O)C(C)c3ccc4cc(OC)ccc4c3)NC(=O)C(C)c3ccc4cc(OC)ccc4c3)C(=O)NCCCCC(NC(=O)C(CCCCNC(=O)C(CCCCNC(=O)C(C)c3ccc4cc(OC)ccc4c3)NC(=O)C(C)c3ccc4cc(OC)ccc4c3)NC(=O)C(CCCCNC(=O)C(C)c3ccc4cc(OC)ccc4c3)NC(=O)C(C)c3ccc4cc(OC)ccc4c3)C(=O)OCc3ccccc3)ccc2c1` (centres undefined), in the data set on Mus musculus [1], the “inhibition (INH)” value was 48.18%. Besides, the results for the remaining at 48 h, 0.1 µM in data set [2], in data set [3] and in [5] were 97.6%, 91.2% and 97.1%, respectively. Moreover, the UI in the data set with Mus musculus [4] was 6.21. Moreover, the remaining at 240 h, 0.1 µM in [6] worked out at 89.4%; in data set [7], 93.1%; in data set [8], 96.1%. The Activity result in the data set on HEK293 was “Non-toxic”.

With `COc1ccc2cc(C(C)C(=O)OCC(COC(=O)C(C)c3ccc4cc(OC)ccc4c3)(COC(=O)C(C)c3ccc4cc(OC)ccc4c3)NC(=O)CCC(=O)OCC(COC(=O)CCC(=O)NC(COC(=O)C(C)c3ccc4cc(OC)ccc4c3)(COC(=O)C(C)c3ccc4cc(OC)ccc4c3)COC(=O)C(C)c3ccc4cc(OC)ccc4c3)(COC(=O)CCC(=O)NC(COC(=O)C(C)c3ccc4cc(OC)ccc4c3)(COC(=O)C(C)c3ccc4cc(OC)ccc4c3)COC(=O)C(C)c3ccc4cc(OC)ccc4c3)NC(=O)OCc3ccccc3)ccc2c1` (centres undefined), in the data set on Mus musculus [9], the “inhibition (INH)” value was 49.64%. The remaining at 48 h, 0.1 µM in data set [2] amounted to 99.1%; in [3], 94.5%; in [5], 97.2%. Further, the UI with Mus musculus [4] turned out to be 5.94. Moreover, the remaining at 240 h, 0.1 µM in [6] was determined as 79.4%; in data set [7], 89.9%; in data set [8] it was 98.4%. The Activity result in the data set with HEK293 is on record as “Non-toxic”.

For the compound `COc1ccc2cc([C@H](C)C(=O)O)ccc2c1` [NAPROXEN], in the data set on Mus musculus [4], the UI turned out to be 8.26. For the same compound, in the data set on HEK293, the Activity result was “Non-toxic”.
